This note sets out measurements from ChEMBL document CHEMBL4406821, “Novel dual inhibitors targeting CDK4 and VEGFR2 synergistically suppressed cancer progression and angiogenesis” (Eur J Med Chem, 2019).

Activity calls are given as the source filed them. The calls are words filed in the database; no cut-off is given here.

For data set [1], the target named is Serine/threonine-protein kinase Nek2 (Homo sapiens) (UniProt P51955). The data set can be described thus: Inhibition of recombinant human full length NEK2 at 1 uM using myelin basic protein as substrate incubated for 40 mins in presence of [gamma-33P]-ATP by scintillation counting method relative to control.
In data set [2] the target is T1, Vascular endothelial growth factor receptor 2 (Homo sapiens, UniProt P35968). The data set can be described thus: Inhibition of VEGFR2 in HUVEC cells assessed as reduction in Akt phosphorylation at 20 to 40 nM incubated for 48 hrs by Western blot analysis. Format: cell-based. A digest of the protocol: (§1)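 HUVECs were maintained in 1640 medium with 10% FBS. They were treated with graded concentrations for 48 h, PBS-washed and lysed in RIPA buffer. Immunoblots were probed for total and phospho VEGFR2, STAT3, Akt, Erk1 and Src, each at 1:1000. β-actin served as loading control.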
(Immunoblotting shows a protein as a band on a membrane.)

The target of data set [3] is Ephrin type-A receptor 1 (Homo sapiens) (UniProt P21709). The data set can be described thus: Inhibition of recombinant human EPhA1 (568 to end residues) at 1 uM using KKKSPGEYVNIEFG as substrate incubated for 40 mins in presence of [gamma-33P]-ATP by scintillation counting method relative to control.
For data set [4], the target named is Fibroblast growth factor receptor 4 (Homo sapiens) (UniProt P22455). The data set can be described thus: Inhibition of recombinant human FGFR4 (442 to 755 residues) at 1 uM using poly(Glu, Tyr) 4:1 as substrate incubated for 40 mins in presence of [gamma-33P]-ATP by scintillation counting method relative to control. A digest of the protocol: (§2)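 Tested at a single 1 uM in an outsourced commercial kinase-profiling panel, read as percent inhibition. Each value is the mean of two independent experiments.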

Data set [5] addresses T1, Vascular endothelial growth factor receptor 2. The data set can be described thus: Inhibition of VEGFR2 in HUVEC cells assessed as reduction in VEGFR2 phosphorylation at 20 to 40 nM incubated for 48 hrs by Western blot analysis. Type of data set: cell-based. The essentials: as §1
Data set [6] has as its system HeLa. The data set can be described thus: Inhibition of colony formation in human HeLa cells at 40 to 80 nM incubated for 5 days by crystal violet staining based light microscopy. Format: functional, cell-based. A digest of the protocol:
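4 × 10^3 cells per well were cultured with graded concentrations for 5 days. Cells were then fixed with 20% methanol, stained with 0.5% crystal violet and photographed by light microscopy.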

Data set [7] concerns the target Serine-protein kinase ATM (Homo sapiens) (UniProt Q13315). The data set can be described thus: Inhibition of recombinant human full length ATM at 1 uM using GST-cMyc-p53 as substrate incubated for 40 mins in presence of [gamma-33P]-ATP by scintillation counting method relative to control.
Data set [8] is described as follows: Toxicity in NOD/SCID BALB/c mouse xenografted with human SiHa cells assessed as toxic effects in liver at 40 mg/kg, po administered for 48 hrs by hematoxylin and eosin staining method. Format: organism-based. The settings on record: in vivo. (In general: In xenograft studies the graft and the host belong to different species.)
The subject of data set [9] is MDA-MB-231. The data set can be described thus: Induction of apoptosis in human MDA-MB-231 cells assessed as increase in early apoptotic cells at 20 to 40 nM incubated for 48 hrs by annexin V FITC and propidium iodide staining based flow cytometry. Type of data set: functional, cell-based. A digest of the protocol: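 Cells were treated for 48 h, stained with FITC Annexin V and PI, and analyzed by flow cytometry to count early and late apoptotic cells.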

Data set [10] deals with Serine/threonine-protein kinase haspin (Homo sapiens) (UniProt Q8TF76). The data set can be described thus: Inhibition of recombinant human Haspin (471 to end residues) at 1 uM using RARTLSFAEPG as substrate incubated for 40 mins in presence of [gamma-33P]-ATP by scintillation counting method relative to control.
The subject of data set [11] is HeLa. The data set can be described thus: Induction of cell cycle arrest in human HeLa cells assessed as decrease in accumulation in S phase at 40 to 80 nM incubated for 36 hrs by propidium iodide staining based flow cytometry. Format: functional. The essentials:
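Cells were treated with graded concentrations for 36 h, then fixed overnight in 70% ice-cold ethanol at 4°C and resuspended in PBS. Staining used 50 µg/ml PI plus 5 µg/ml RNase at 37°C for 30 min. DNA content was analysed by FACS to give G0/G1, S and G2/M fractions.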
In general terms: A flow cytometer gives signals particle by particle.

The target in data set [12] is Protein kinase C gamma type (Homo sapiens) (UniProt P05129). The data set can be described thus: Inhibition of recombinant human full length PKCgamma at 1 uM using histone H1 as substrate incubated for 40 mins in presence of [gamma-33P]-ATP by scintillation counting method relative to control.
For data set [13], the target named is Serine/threonine-protein kinase B-raf (Homo sapiens) (UniProt P15056). The data set can be described thus: Inhibition of recombinant human B-Raf (416 to end residues) at 1 uM using myelin as substrate incubated for 40 mins in presence of [gamma-33P]-ATP by scintillation counting method relative to control. A digest of the protocol:
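Kinase panel profiling at 1 μM performed by Eurofins KinaseProfiler; percent inhibition reported as mean of two independent experiments.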

Data set [14] has as its target Serine/threonine-protein kinase WNK2 (Homo sapiens) (UniProt Q9Y3S1). The data set can be described thus: Inhibition of recombinant human WNK2 (166 to 489 residues) at 1 uM using myelin basic protein as substrate incubated for 40 mins in presence of [gamma-33P]-ATP by scintillation counting method relative to control.
Data set [15] concerns SiHa. The data set can be described thus: Induction of apoptosis in human SiHa cells assessed as decrease in Bcl2 expression at 40 to 80 nM incubated for 48 hrs by Western blot analysis. Type of data set: functional, cell-based. The essentials: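 Cancer cells were exposed to graded concentrations for 48 h, washed three times in PBS and lysed in RIPA buffer. Immunoblots were probed with anti-Rb, anti-phospho-Rb, anti-Ki67 and anti-Bcl-2, each at 1:1000. β-actin served as loading control.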

In data set [16] the target is Serine/threonine-protein kinase MRCK beta (Homo sapiens) (UniProt Q9Y5S2). The data set can be described thus: Inhibition of recombinant human MRCKbeta (1 to 473 residues) at 1 uM using KKRNRTLTV as substrate incubated for 40 mins in presence of [gamma-33P]-ATP by scintillation counting method relative to control.
The subject of data set [17] is MDA-MB-231. The data set can be described thus: Induction of apoptosis in human MDA-MB-231 cells assessed as decrease in Ki67 expression at 20 to 40 nM incubated for 48 hrs by Western blot analysis. Format: functional, cell-based. The essentials:
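Cells were treated for 48 h, washed three times with PBS, and lysed in RIPA buffer. Immunoblots used anti-Rb, anti-phospho-Rb, anti-Ki67 and anti-Bcl-2 (each 1:1000), with β-actin as loading control.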

The target in data set [18] is Serine/threonine-protein kinase 10 (Homo sapiens) (UniProt O94804). The data set can be described thus: Inhibition of recombinant human LOK (1 to 348 residues) at 1 uM using RLGRDKYKTLRQIRQ as substrate incubated for 40 mins in presence of [gamma-33P]-ATP by scintillation counting method relative to control.
The target in data set [19] is G protein-coupled receptor kinase 5 (Homo sapiens) (UniProt P34947). The data set can be described thus: Inhibition of recombinant human full length GRK5 at 1 uM using casein as substrate incubated for 40 mins in presence of [gamma-33P]-ATP by scintillation counting method relative to control. The essentials: as §2
Data set [20] has as its target Mitogen-activated protein kinase kinase kinase 5 (Homo sapiens) (UniProt Q99683). The data set can be described thus: Inhibition of recombinant human ASK1 (649 to 946 residues) at 1 uM using myelin ba as substrate incubated for 40 mins in presence of [gamma-33P]-ATP by scintillation counting method relative to control. A digest of the protocol: as §2
Data set [21] can be described thus: n-octanol/phosphate buffered saline partition coefficient, log D of the compound measured at pH 7.4 by shake flask method based HPLC analysis. Type of data set: physicochemical.

T1 sequence (P35968 whole entry): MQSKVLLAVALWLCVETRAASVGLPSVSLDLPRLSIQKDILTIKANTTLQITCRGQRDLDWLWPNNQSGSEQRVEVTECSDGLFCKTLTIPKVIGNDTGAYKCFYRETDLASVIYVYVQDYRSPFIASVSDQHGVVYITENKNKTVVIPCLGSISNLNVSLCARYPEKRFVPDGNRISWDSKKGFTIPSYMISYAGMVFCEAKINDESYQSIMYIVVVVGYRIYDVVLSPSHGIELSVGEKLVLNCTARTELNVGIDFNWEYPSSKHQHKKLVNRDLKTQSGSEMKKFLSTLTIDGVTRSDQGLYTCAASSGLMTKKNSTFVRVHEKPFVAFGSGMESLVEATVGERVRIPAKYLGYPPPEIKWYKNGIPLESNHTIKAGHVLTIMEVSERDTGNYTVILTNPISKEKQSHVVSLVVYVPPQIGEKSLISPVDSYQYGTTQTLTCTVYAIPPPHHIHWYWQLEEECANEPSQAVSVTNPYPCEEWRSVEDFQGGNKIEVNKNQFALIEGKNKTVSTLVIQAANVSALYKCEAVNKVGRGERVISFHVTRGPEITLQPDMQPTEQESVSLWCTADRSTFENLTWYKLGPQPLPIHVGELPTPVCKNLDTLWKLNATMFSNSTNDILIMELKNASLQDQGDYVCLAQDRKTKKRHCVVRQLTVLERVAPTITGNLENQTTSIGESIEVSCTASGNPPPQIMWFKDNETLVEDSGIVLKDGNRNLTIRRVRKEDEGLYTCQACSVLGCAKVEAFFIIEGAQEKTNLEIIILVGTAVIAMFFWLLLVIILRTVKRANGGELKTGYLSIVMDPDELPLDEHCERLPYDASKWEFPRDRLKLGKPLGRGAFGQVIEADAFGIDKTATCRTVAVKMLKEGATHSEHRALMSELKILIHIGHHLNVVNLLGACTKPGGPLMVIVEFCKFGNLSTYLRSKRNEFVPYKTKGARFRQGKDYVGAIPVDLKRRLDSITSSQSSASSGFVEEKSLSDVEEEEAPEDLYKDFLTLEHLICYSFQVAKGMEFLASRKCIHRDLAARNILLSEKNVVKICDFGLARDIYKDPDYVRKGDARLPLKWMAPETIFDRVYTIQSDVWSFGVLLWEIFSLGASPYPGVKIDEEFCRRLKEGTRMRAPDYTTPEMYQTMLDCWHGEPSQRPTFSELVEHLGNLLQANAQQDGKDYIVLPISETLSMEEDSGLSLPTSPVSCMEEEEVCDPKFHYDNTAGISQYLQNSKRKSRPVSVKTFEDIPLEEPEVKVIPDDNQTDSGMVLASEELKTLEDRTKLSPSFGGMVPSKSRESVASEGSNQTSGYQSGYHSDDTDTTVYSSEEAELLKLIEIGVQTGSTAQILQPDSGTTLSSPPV
Chain of Serine/threonine-protein kinase B-raf (Homo sapiens) (P15056 whole entry): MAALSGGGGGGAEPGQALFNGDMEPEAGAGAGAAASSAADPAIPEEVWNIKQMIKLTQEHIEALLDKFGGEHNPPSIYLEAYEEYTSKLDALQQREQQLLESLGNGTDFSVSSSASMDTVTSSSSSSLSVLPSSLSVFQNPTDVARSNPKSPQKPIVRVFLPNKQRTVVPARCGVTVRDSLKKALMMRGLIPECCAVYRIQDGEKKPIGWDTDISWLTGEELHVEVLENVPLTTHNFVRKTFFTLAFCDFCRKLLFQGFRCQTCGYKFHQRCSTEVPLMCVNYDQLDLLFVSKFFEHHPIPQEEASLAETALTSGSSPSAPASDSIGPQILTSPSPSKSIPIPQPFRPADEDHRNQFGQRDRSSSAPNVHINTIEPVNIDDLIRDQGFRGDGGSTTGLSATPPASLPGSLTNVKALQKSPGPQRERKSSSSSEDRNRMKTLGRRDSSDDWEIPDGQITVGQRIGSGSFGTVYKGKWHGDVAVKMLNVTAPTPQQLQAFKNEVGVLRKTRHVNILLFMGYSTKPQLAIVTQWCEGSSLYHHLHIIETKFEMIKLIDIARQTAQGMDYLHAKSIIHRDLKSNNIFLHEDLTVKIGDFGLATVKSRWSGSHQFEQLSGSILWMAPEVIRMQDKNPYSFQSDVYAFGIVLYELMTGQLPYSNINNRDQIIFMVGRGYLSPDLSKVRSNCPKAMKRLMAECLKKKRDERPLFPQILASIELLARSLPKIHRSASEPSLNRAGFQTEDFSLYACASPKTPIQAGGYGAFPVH
Chain of Serine-protein kinase ATM (Homo sapiens) (Q13315 whole entry): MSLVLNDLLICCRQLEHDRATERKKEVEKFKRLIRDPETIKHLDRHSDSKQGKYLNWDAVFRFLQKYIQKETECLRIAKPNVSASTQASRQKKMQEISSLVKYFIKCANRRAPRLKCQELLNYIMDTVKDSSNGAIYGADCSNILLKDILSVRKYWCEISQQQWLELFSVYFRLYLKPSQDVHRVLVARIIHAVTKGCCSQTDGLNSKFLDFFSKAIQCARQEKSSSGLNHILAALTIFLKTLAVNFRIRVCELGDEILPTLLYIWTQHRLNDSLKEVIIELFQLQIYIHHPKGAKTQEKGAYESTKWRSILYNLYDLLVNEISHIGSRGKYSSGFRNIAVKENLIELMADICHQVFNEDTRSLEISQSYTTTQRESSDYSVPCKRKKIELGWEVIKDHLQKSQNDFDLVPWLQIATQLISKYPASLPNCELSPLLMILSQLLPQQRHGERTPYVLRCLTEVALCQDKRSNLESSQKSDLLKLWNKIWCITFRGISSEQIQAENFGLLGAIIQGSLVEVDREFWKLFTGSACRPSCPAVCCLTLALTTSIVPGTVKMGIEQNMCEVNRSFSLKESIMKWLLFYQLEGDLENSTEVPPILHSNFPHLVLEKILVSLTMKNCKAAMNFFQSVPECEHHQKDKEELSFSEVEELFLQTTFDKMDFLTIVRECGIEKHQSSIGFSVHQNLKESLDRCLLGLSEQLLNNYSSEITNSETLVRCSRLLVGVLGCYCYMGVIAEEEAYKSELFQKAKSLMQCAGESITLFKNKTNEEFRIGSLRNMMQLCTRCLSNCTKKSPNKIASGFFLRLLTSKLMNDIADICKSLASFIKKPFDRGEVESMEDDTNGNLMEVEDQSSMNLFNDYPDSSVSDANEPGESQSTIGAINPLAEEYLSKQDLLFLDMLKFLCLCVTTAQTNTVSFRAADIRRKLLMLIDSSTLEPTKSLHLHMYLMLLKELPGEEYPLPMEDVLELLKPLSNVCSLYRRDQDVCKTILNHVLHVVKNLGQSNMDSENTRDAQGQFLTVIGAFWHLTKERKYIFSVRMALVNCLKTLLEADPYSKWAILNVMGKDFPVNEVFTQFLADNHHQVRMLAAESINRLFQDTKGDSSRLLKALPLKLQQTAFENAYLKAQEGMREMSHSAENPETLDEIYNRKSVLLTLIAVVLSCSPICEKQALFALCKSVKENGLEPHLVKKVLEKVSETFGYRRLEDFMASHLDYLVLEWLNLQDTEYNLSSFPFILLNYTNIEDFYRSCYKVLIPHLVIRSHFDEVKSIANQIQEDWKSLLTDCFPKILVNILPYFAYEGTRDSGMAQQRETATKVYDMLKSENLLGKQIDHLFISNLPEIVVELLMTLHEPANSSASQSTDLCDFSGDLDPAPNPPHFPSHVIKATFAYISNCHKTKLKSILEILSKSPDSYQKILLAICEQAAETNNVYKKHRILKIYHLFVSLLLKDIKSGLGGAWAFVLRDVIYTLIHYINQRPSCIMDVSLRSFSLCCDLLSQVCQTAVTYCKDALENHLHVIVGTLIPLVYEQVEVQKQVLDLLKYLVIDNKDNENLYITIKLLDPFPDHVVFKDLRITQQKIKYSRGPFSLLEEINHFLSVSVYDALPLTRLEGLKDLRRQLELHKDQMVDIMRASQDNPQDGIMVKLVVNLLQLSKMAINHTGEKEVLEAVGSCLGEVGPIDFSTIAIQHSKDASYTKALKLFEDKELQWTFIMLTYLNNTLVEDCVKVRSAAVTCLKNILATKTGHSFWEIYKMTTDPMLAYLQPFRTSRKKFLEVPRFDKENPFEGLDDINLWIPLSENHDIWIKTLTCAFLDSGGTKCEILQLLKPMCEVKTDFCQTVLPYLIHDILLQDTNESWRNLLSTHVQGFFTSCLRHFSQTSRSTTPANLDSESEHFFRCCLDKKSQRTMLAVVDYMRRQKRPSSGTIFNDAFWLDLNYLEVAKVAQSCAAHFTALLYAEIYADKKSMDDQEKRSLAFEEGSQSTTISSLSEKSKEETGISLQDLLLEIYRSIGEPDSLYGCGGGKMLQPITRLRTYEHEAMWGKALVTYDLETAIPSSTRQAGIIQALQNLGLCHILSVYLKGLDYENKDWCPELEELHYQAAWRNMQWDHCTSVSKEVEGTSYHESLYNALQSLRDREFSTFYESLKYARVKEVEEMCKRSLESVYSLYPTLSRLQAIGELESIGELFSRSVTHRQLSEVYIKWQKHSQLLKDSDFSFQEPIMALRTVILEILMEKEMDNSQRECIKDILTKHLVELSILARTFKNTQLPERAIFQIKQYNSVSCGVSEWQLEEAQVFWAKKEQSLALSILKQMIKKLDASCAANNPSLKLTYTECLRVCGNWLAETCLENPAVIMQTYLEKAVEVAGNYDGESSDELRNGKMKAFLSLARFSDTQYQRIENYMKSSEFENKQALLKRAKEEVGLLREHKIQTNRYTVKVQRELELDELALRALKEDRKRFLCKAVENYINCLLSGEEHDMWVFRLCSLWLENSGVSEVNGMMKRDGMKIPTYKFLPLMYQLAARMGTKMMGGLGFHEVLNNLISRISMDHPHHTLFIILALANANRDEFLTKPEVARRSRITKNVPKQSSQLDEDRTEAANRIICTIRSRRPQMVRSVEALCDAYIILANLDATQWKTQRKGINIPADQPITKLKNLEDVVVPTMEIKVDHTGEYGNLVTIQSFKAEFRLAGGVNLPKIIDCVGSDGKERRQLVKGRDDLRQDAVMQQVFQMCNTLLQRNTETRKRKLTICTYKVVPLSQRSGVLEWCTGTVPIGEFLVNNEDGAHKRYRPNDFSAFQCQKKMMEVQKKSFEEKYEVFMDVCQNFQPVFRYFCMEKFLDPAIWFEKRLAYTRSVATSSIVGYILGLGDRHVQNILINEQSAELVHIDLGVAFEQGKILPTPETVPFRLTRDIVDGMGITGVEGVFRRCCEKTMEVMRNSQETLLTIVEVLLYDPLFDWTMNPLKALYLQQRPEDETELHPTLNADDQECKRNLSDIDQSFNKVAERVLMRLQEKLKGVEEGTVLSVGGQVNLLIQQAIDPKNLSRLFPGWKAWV

One may read the inhibition as the share of the control response that was lost under treatment. As usually defined, the logD is lipophilicity at a set pH, counting ionised and neutral species. Higher therefore signals a more lipophilic compound. Turning to `Cc1ccc(NC(=O)C2(C(=O)Nc3ccc(Nc4ncc(F)c(-c5cc(F)c6nc(C)n(C(C)C)c6c5)n4)cc3)CC2)cc1`, the inhibition in data set [1] was 57%; in data set [3], 73%; in [4], 0%; in data set [7], 2%; in [10], 22%; in data set [12], 23%. Further, the inhibition in [13] stood at 32%; in [14], 47%; in [16] it was 7%; in data set [18] it was 93%; in data set [19] it was 0%; in data set [20] it was 0%. Further, the inhibition entry in data set [2], in data set [5] and in [6] was “Active” each time. Moreover, in [8], the Activity result was “Non-Toxic”. Besides, the outcome in [9], in data set [11], in [15] and in data set [17] was Active. The same compound yielded a logD in data set [21] of 2.51.
